Data as given in ChEMBL document CHEMBL4321849, “Biphenyl Acid Derivatives as APJ Receptor Agonists” (J Med Chem, 2019).
Converted amounts (≈) assume the structure as drawn. The source made the active and inactive calls. No cut-off for these calls is given here.

Legend:
Apelin receptor [1] = molecular target: T1, Apelin receptor (Homo sapiens, UniProt P35414); assay: Agonist activity at human APJ-R expressed in HEK293 cells assessed as inhibition of forskolin- stimulated cAMP accumulation incubated for 30 mins by HTRF assay; assay type: functional, cell-based
T1 sequence (P35414 whole entry): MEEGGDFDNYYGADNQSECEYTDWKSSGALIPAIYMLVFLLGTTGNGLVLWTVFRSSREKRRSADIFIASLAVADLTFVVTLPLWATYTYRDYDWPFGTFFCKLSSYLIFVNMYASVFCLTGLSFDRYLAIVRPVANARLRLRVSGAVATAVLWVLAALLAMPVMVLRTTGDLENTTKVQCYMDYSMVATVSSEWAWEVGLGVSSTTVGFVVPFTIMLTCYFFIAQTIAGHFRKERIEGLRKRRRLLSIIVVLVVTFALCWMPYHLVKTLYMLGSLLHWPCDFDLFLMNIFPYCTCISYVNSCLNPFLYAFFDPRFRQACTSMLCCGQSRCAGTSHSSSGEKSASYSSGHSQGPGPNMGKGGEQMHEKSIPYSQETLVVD

Rattus norvegicus [2] = assay: (§1) Acute hemodynamic effect in isoflurane-anesthetized Sprague-Dawley rat assessed as increase in cardiac output at 6 ug/min/kg, iv infused into jugular vein for 15 mins with continuous monitoring of hemodynamics followed by monitoring for additional 15 mins after terminating infusion by pressure-volume loop analysis relative to control; assay type: functional, organism-based
Outline: (§2)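 Male SD rats under isoflurane, instrumented with a Millar PV-loop catheter in the LV and a pressure catheter in the abdominal aorta. After a stable baseline, test agent or N,N-dimethylacetamide vehicle (100 μL/kg/min) infused into the jugular vein for 15 min. Hemodynamics were monitored continuously during infusion and for 15 min after it stopped. n = 7–8 per dose, vehicle n = 10.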

[3] = as §1, with “Toxicity” for “Acute hemodynamic effect”, “effect on blood pressure by measuring transient blood pressure drop” for “increase in cardiac output”; assay type: organism-based; settings: in vivo, 0.25 h; outline: as §2
[4] = as §1, with “Toxicity” for “Acute hemodynamic effect”, “effect on heart rate” for “increase in cardiac output”; assay type: organism-based; settings: in vivo, 0.25 h; outline: as §2
[5] = molecular target: T2, Apelin receptor (Homo sapiens) (UniProt P35414); assay: Displacement of [125I]-apelin-13 from human APJ-R expressed in HEK293 cell membranes incubated for 1 hr by radioligand binding assay
T2 sequence (whole entry): T1 sequence (P35414 whole entry)
Outline: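 Membranes from HEK293 cells expressing human APJ-R (1 μg) were incubated with increasing test concentrations and 0.1 nM [125I]-(Pyr1)apelin-13. Buffer was 25 mM HEPES, 10 mM MgCl2, 2 mM EGTA and 0.1% BSA, pH 7.2. Incubation ran 1 h at room temperature. Bound ligand was separated on 0.3% polyethyleneimine-soaked GF/B filters.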

Rattus norvegicus [6] = assay: as §1, with “10 to 1000” for “6”; assay type: functional, organism-based; outline: as §2
[7] = Plasma concentration in Sprague-Dawley rat at 1000 ug/min/kg, iv infused into jugular vein for 15 mins; assay type: ADME, organism-based
Outline: (§3)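 Rats separate from the hemodynamic groups received the same 15 min jugular infusions (n = 3/dose). Plasma concentration (μM) was measured at the end of the 15 min infusion. Washout samples were also taken after stopping the 10 and 1000 μg/kg/min infusions.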

[8] = as §1, with “Toxicity” for “Acute hemodynamic effect”, “effect on blood pressure by measuring transient blood pressure drop” for “increase in cardiac output”, “100” for “6”; assay type: organism-based; settings: in vivo, 0.25 h; outline: as §2
Rattus norvegicus [9] = assay: as §1, with “100” for “6”; assay type: functional; outline: as §2
[10] = Solubility in pH 7.4 buffer using amorphous form; assay type: physicochemical
[11] = as §1, with “Toxicity” for “Acute hemodynamic effect”, “effect on heart rate” for “increase in cardiac output”, “100” for “6”; assay type: organism-based; settings: in vivo, 0.25 h; outline: as §2
[12] = as §1, with “Toxicity” for “Acute hemodynamic effect”, “effect on heart rate” for “increase in cardiac output”, “10 to 1000” for “6”; assay type: organism-based; settings: in vivo, 0.25 h; outline: as §2
[13] = Plasma concentration in Sprague-Dawley rat at 10 ug/min/kg, iv infused into jugular vein for 15 mins; assay type: ADME, organism-based; outline: as §3
[14] = Plasma concentration in Sprague-Dawley rat at 100 ug/min/kg, iv infused into jugular vein for 15 mins; assay type: ADME, organism-based; outline: as §3
Apelin receptor [15] = molecular target: T3, Apelin receptor (Rattus norvegicus, UniProt Q9JHG3); assay: Agonist activity at rat APJ-R expressed in HEK293 cells assessed as inhibition of forskolin- stimulated cAMP accumulation incubated for 30 mins by HTRF assay; assay type: functional, cell-based
T3 sequence (Q9JHG3 whole entry): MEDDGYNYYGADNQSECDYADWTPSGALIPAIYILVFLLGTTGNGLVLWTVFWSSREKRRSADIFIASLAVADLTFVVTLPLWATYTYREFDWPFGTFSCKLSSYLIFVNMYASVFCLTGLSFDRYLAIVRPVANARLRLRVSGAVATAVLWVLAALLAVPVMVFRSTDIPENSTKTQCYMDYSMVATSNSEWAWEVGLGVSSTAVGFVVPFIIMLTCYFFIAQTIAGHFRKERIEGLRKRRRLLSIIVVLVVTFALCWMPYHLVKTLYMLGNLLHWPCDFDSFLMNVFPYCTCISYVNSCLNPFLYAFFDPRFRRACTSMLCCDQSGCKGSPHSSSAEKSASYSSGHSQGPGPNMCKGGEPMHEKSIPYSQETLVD

EC50 (Apelin receptor [1]) [nM]	Structure (SMILES)	other results
0.19	COC[C@@H](NC(=O)c1ccc(-c2cc(Cl)ccc2C(=O)Nc2ccc(OC)c(F)c2)c(C(=O)O)c1)c1ccccc1	–
9	CCC[C@@H](NC(=O)c1ccc(-c2ccc(Cl)cc2-c2nc3ccccc3[nH]2)c(C(=O)O)c1)c1ccccc1	–
–	CSCC[C@H](NC(=O)[C@@H]1CCCN1C(=O)CNC(=O)[C@H](CCCCN)NC(=O)[C@H](Cc1cnc[nH]1)NC(=O)[C@H](CO)NC(=O)[C@H](CC(C)C)NC(=O)[C@H](CCCNC(=N)N)NC(=O)[C@@H]1CCCN1C(=O)[C@H](CCCNC(=N)N)NC(=O)[C@@H]1CCC(=O)N1)C(=O)N1CCC[C@H]1C(=O)N[C@@H](Cc1ccccc1)C(=O)O	Activity (Rattus norvegicus [2]): Active; Activity [3]: Non-Toxic; Activity [4]: Non-Toxic
2.7	COC[C@H](NC(=O)c1ccc(-c2cc(Cl)ccc2C(=O)Nc2ccc(OC)c(F)c2)c(C(=O)O)c1)c1ccccc1	–
0.33	CCC[C@@H](NC(=O)c1ccc(-c2cc(Cl)ccc2C(=O)Nc2ccc(OC)c(F)c2)c(C(=O)O)c1)c1ccccc1	–
0.18	CCC[C@@H](NC(=O)c1ccc(-c2c(C)cccc2-c2nc3ccccc3[nH]2)c(C(=O)O)c1)c1ccccc1	–
–	CCC[C@@H](NC(=O)c1ccc(-c2c(Cl)cccc2-c2nc3ccccc3[nH]2)c(C(=O)O)c1)c1ccccc1 (stereo in doubt; 15a) [listing 1 of 2 here]	inhibition [5]: Active; Activity (Rattus norvegicus [6]): Dose-dependent effect
0.51	CCC[C@@H](NC(=O)c1ccc(-c2c(F)cccc2-c2nc3ccccc3[nH]2)c(C(=O)O)c1)c1ccccc1	–
0.093	CCC[C@@H](NC(=O)c1ccc(-c2c(Cl)cccc2-c2nc3ccccc3[nH]2)c(C(=O)O)c1)c1ccccc1 (stereo in doubt; 15a) [listing 2 of 2 here]	concentration at 0.25 h [7]: 82 µM; Activity [8]: < 5%; Activity (Rattus norvegicus [9]): 10%; solubility [10]: 660 µg/mL (≈ 1260 µM); Activity [11]: Non-Toxic; Activity [12]: Non-Toxic; concentration at 0.25 h [13]: 0.44 µM; concentration at 0.25 h [14]: 4.4 µM; EC50 (Apelin receptor [15]): 0.12 nM
5.7	CCC[C@@H](NC(=O)c1ccc(-c2cc(OC)ccc2-c2nc3ccccc3[nH]2)c(C(=O)O)c1)c1ccccc1	–
1.5	CCC[C@@H](NC(=O)c1ccc(-c2cc(C)ccc2-c2nc3ccccc3[nH]2)c(C(=O)O)c1)c1ccccc1	–
5.7	CCC[C@@H](NC(=O)c1ccc(-c2ccccc2-c2nc3ccccc3[nH]2)c(C(=O)O)c1)c1ccccc1	–
4900	CCC[C@@H](NC(=O)c1ccc(-c2cc(Cl)ccc2-c2nc3ccccc3o2)c(C(=O)O)c1)c1ccccc1	–
59	COc1ccc(NC(=O)c2ccc(Cl)cc2-c2ccc(C(=O)N[C@H](CO)c3ccccc3)cc2C(=O)O)cc1F	–
0.062	CCC[C@@H](NC(=O)c1ccc(-c2c(Cl)cccc2-c2nc3cc(OC)ccc3[nH]2)c(C(=O)O)c1)c1ccccc1	solubility [10]: 180 µg/mL (≈ 325 µM); EC50 (Apelin receptor [15]): 0.12 nM
2100	CCC[C@@H](NC(=O)c1ccc(-c2cccc(Cl)c2-c2nc3ccccc3[nH]2)c(C(=O)O)c1)c1ccccc1	–
29	COc1ccc(NC(=O)c2ccc(Cl)cc2-c2ccc(C(=O)Nc3ccc4c(c3)CCC4)cc2C(=O)O)cc1F	–
0.6	CCC[C@@H](NC(=O)c1ccc(-c2cc(Cl)ccc2-c2nc3cc(C)ccc3[nH]2)c(C(=O)O)c1)c1ccccc1	–
0.2	CCC[C@@H](NC(=O)c1ccc(-c2c(Cl)cccc2-c2nc3ccccc3[nH]2)c(C(=O)O)c1)c1ccccc1 (stereo in doubt; 12f)	–
1.4	CCC[C@@H](NC(=O)c1ccc(-c2cc(Cl)ccc2-c2nc3ccccc3[nH]2)c(C(=O)O)c1)c1ccccc1	–
7.4	CCC[C@@H](NC(=O)c1ccc(-c2cc(Cl)ccc2-c2ncc(-c3ccccc3)[nH]2)c(C(=O)O)c1)c1ccccc1	–
19	CCC[C@@H](NC(=O)c1ccc(-c2cc(Cl)ccc2-c2nc3ccncc3[nH]2)c(C(=O)O)c1)c1ccccc1	–
0.083	CCC[C@@H](NC(=O)c1ccc(-c2cc(Cl)ccc2-c2nc3cc(OC)ccc3[nH]2)c(C(=O)O)c1)c1ccccc1	–
51	CCC[C@@H](NC(=O)c1ccc(-c2cc(Cl)ccc2-c2nc3cccc(C)c3[nH]2)c(C(=O)O)c1)c1ccccc1	–
0.31	CCC[C@@H](NC(=O)c1ccc(-c2cc(Cl)ccc2-c2nc3cc(Cl)ccc3[nH]2)c(C(=O)O)c1)c1ccccc1	–
22	CCC[C@@H](NC(=O)c1ccc(-c2c(Cl)cccc2-c2nc3ccccc3[nH]2)c(C(=O)O)c1)c1ccccc1 (stereo in doubt; 15b)	EC50 (Apelin receptor [15]): 43 nM
